Laboratory results reported in ChEMBL document CHEMBL1153534, “Design and synthesis of androgen receptor antagonists with bulky side chains for overcoming antiandrogen resistance” (J Med Chem, 2009).
Active and inactive are the calls of the source. No cut-off for these calls is given here.

Columns and labels:
[1] = test system: LNCaP; experiment: Cytotoxicity against human LNCAP cells after 72 hrs by MTT assay; format: functional, cell-based
[2] = test system: CWR22R; experiment: Cytotoxicity against human 22Rv1 cells after 72 hrs by MTT assay; format: functional, cell-based; conditions: 22Rv1, 72 h
[3] = Cytotoxicity against human C4-2B cells after 72 hrs by MTT assay; format: functional, cell-based; conditions: LNCaP C4-2B
[4] = test system: PC-3; experiment: Cytotoxicity against human PC3 cells after 72 hrs by MTT assay; format: functional, cell-based; conditions: Homo sapiens, PC-3, 72 h; read-out: IC50
[5] = Cytotoxicity against human MDA PCa 2b cells after 72 hrs by MTT assay; format: functional, cell-based
[6] = target: T1, Androgen receptor (Homo sapiens) (UniProt P10275); experiment: Activity in human PC3 cells expressing wild-type androgen receptor assessed as ARE-dependent transactivation at 0.1 uM after 24 hrs by luciferase reporter gene assay in absence of DHT; format: cell-based; conditions: PC-3
T1 sequence (whole entry): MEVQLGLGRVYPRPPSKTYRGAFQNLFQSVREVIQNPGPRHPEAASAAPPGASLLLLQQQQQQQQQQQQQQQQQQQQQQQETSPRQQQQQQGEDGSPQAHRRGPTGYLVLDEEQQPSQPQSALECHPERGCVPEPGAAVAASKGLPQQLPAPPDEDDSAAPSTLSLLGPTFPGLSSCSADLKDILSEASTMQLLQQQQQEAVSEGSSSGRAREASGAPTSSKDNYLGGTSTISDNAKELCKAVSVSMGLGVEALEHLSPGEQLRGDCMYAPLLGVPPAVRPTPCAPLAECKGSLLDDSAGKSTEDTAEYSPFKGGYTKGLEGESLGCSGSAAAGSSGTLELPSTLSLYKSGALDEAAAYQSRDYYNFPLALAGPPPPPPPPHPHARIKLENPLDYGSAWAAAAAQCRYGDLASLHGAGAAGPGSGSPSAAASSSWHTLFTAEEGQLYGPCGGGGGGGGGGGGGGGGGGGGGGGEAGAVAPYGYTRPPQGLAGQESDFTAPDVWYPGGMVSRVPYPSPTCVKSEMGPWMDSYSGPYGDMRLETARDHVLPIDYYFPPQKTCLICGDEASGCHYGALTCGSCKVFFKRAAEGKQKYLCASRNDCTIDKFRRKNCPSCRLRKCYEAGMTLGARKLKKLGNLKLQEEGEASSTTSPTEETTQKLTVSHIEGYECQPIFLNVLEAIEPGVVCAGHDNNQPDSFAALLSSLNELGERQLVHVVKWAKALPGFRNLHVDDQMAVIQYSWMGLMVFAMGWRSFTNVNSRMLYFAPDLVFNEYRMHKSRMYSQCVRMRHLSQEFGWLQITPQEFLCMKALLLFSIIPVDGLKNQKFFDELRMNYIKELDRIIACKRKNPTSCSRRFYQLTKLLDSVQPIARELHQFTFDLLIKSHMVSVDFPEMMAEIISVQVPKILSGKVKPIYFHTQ
In short: (§1)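 PC-3 cells, which lack endogenous AR, transiently transfected with plasmids expressing human AR (WT, T877A, W741C or H874Y) plus an ARE-driven MMTV-luc reporter. Cells were treated with or without 0.1 nM DHT. Firefly luciferase was standardized to a Renilla control and normalized to the 0.1 nM DHT signal. Mean ± sd.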

[7] = test system: Androgen receptor (Homo sapiens), P10275 [T878A]; experiment: Activity in human PC3 cells expressing androgen receptor T877A mutant assessed as ARE-dependent transactivation at 0.1 uM after 24 hrs by luciferase reporter gene assay in absence of DHT; format: cell-based; conditions: PC-3; in short: as §1
[8] = test system: PC-3; experiment: Activity in human PC3 cells expressing androgen receptor H874Y mutant assessed as ARE-dependent transactivation at 0.1 uM after 24 hrs by luciferase reporter gene assay in absence of DHT; format: cell-based; in short: as §1
[9] = target: T1, Androgen receptor (Homo sapiens); experiment: Activity in human PC3 cells expressing wild-type androgen receptor assessed as ARE-dependent transactivation at 1 uM after 24 hrs by luciferase reporter gene assay in absence of DHT; format: cell-based; conditions: PC-3; in short: as §1
[10] = target: T1, Androgen receptor (Homo sapiens); experiment: Antiandrogenic activity in human PC3 cells expressing wild-type androgen receptor assessed as inhibition of DHT-induced ARE-dependent transactivation at 1 uM after 24 hrs by luciferase reporter gene assay; format: cell-based; conditions: PC-3; in short: as §1
[11] = test system: PC-3; experiment: Antiandrogenic activity in human PC3 cells expressing androgen receptor W741C mutant assessed as inhibition of DHT-induced ARE-dependent transactivation at 1 uM after 24 hrs by luciferase reporter gene assay; format: cell-based; in short: as §1
[12] = test system: LNCaP; experiment: Suppression of DHT-stimulated growth of human LNCAP cells after 72 hrs; format: functional, cell-based
[13] = target: T2, Progesterone receptor (Homo sapiens) (UniProt P06401); experiment: Antagonist activity at human PR B-form expressed in human PC3 cells assessed as inhibition of R5020-induced transactivation at 0.1 uM after 24 hrs by luciferase reporter gene assay; format: functional, cell-based; conditions: PC-3
T2 sequence (whole entry): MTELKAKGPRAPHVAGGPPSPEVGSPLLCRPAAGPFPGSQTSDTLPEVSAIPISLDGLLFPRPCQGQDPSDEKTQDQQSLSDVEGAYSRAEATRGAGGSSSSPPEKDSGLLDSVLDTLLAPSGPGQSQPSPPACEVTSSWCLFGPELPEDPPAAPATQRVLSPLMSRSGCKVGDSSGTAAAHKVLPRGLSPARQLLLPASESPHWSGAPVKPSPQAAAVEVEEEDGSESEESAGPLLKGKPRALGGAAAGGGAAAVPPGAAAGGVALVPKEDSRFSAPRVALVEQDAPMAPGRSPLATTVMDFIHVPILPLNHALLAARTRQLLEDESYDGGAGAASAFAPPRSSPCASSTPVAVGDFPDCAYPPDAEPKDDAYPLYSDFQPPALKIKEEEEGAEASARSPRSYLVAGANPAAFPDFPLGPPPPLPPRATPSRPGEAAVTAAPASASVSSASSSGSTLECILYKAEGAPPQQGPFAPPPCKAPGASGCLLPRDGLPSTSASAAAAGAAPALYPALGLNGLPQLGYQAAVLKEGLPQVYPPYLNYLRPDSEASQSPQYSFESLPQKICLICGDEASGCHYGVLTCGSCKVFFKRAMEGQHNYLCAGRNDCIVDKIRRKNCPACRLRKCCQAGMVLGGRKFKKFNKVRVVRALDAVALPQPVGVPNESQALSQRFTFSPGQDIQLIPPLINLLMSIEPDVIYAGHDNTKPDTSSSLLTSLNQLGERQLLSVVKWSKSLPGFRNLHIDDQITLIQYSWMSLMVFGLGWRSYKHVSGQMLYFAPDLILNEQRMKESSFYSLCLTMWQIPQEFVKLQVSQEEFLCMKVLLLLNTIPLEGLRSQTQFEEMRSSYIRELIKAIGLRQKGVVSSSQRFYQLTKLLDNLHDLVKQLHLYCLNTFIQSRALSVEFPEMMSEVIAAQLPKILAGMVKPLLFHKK
In short: (§2)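 PC-3 cells carrying a luciferase reporter for transactivation by the human PR B form. Antagonist mode used 10 nM R5020 as the agonist. Agonist mode ran in the absence of R5020. Luciferase read-out.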

[14] = target: T2, Progesterone receptor (Homo sapiens); experiment: Agonist activity at human PR B-form expressed in human PC3 cells assessed as receptor transactivation at 0.1 uM after 24 hrs by luciferase reporter gene assay; format: functional, cell-based; conditions: PC-3; in short: as §2

Sequence of Androgen receptor (Homo sapiens), P10275 [T878A] (P10275 whole entry T878A): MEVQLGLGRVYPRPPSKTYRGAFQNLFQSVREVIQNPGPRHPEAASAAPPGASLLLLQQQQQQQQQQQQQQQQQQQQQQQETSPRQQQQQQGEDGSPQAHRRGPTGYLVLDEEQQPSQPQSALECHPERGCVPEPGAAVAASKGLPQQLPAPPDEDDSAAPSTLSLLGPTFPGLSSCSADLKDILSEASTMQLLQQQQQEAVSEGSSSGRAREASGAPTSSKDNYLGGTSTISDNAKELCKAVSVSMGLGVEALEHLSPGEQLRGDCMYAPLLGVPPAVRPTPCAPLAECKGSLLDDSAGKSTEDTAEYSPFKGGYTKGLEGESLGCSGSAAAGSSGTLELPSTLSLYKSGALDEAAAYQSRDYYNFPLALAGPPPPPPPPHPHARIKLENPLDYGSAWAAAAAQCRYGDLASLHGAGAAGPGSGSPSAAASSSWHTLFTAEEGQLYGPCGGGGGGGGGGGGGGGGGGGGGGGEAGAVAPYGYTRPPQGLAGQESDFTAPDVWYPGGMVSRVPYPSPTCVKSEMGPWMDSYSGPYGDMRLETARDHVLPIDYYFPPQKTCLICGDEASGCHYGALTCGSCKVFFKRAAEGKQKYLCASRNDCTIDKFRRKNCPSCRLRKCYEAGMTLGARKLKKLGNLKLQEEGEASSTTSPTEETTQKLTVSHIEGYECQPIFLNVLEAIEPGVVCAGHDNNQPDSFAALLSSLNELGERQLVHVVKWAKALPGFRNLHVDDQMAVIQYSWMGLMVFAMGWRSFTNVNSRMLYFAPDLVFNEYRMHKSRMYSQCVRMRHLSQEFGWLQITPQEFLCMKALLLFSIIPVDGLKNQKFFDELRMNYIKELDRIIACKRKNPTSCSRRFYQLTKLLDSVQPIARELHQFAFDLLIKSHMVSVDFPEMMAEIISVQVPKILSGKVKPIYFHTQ

COc1cc(/C=C(\C(=O)/C=C/C2=C(C)CCCC2(C)C)C(=O)/C=C/c2ccc(O)c(OC)c2)ccc1O
IC50 [1]: 1.3 µM
IC50 [2]: 2.2 µM
IC50 [3]: 1.6 µM
IC50 [4]: 4.2 µM
IC50 [5]: 2.5 µM
Activity [6]: inactive
Activity [7]: inactive
Activity [8]: inactive
Activity [9]: inactive
Activity [10]: Active
Activity [11]: Active
Activity [12]: Dose-dependent effect
Activity [13]: inactive
Activity [14]: inactive
